Here are results for 14 molecules from PubChem BioAssay.

Structures are written as SMILES. The source made the active and inactive calls.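 The calls were made as follows, unless noted: active = NADPH fluorescence slope more negative than the mean of all samples by about 3 SD, 99.7% confidence; inactive = the rest.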

The nature of assay [1]: inhibitors of TNFa-induced NFkB p65 translocation, primary screen, imaging, HUVEC, MLSMR starter and 10KST1 sets (AID 438;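 active = inhibition above 20% together with a positive visual image hit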;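 also: compound added about 3h40 before a 20 min TNFalpha stimulation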;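 as to inhibition: signal is the nuclear over cytoplasmic p65 intensity ratio per well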). The following applies: HUVEC TNFa-induced p65 nuclear translocation; cell count: measured here: nuclei count (cytotoxicity indicator), at 2.08 µM; inhibition: at 2 µM, stronger effect = higher value, 0% TNFa-plus-vehicle, 100% no-TNFa wells.
The nature of assay [2]: endothelial E-selectin expression blockers – imaging, HUVEC, immunofluorescence, MLSMR starter and 10KST1 sets, primary screen (AID 487;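 active = visually confirmed hit in the image check and inhibition above 20%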;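 as to inhibition: signal is fraction of cell area covered by stained E-selectin grains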;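 as to nuclei count: 100% = median nuclei count of all wells on the same plate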). As to conditions: HUVEC TNFalpha-induced E-selectin immunofluorescence imaging, at 2 µM; inhibition: stronger effect = higher value; nuclei count: measured here: cell number, toxicity.
Assay [3] in a line: Primary imaging screen for DUSP6 inhibitors that restore phospho-Erk in transfected HeLa cells, chemical complementation (AID 609;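 active = compounds giving at least 50% inhibition in the cell-based MKP-3 phosphatase rescue imaging test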;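 as to inhibition: phospho-Erk level distribution per well compared with pooled transfected vehicle control wells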). The following applies: HeLa MKP-3 transfected, phospho-Erk imaging KS statistic, at 10 µM, cells stimulated with TPA for 15 min.
The target in assay [4] is Dual specificity protein phosphatase 6 (Homo sapiens) (UniProt Q16828). The assay is described as above. The following applies: HeLa MKP-3 transfected, phospho-Erk imaging KS statistic; at 10 µM; stronger effect = higher value; cells stimulated with TPA for 15 min.
The target of assay [5] is Voltage-gated potassium channel subunit beta-2 (Rattus norvegicus) (UniProt P62483). Nature of the assay: inhibitors of rat Kvbeta2 reductase activity – biochemical, NADPH fluorescence, primary screen (AID 622;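 active = fluorescence slope higher than the sample average by over 3 SD, cut at about -0.22 in these data, passing the limit was not always enough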;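 also: slope of raw intensity against log time taken from 70 to 1610 s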). As to conditions: recombinant KvBeta, 4-cyanobenzaldehyde reduction, at 10 µM, stronger effect = higher value.
For assay [6] the target is unchanged. In words: enhancers of rat Kvbeta2 NADPH turnover – biochemical, NADPH fluorescence, primary screen (AID 623).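 Also: fluorescence intensity change per second fitted from 20 to 320 s.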 The following applies: Recombinant KvBeta, NADPH fluorescence decrease slope, 10 min; at 10 µM; stronger effect = lower value.
Assay [7] has as its target Alpha-2C adrenergic receptor (Homo sapiens) (UniProt P18825). Nature of the assay: compounds altering alpha2C-coupled GIRK flux – cell-based, HEK293 alpha2C/GIRK1/2, thallium flux, primary screen (AID 624;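 active = fluorescence slope after compound addition differing from the mean of all screened samples at 99.7% confidence, in either direction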;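 also: slope of fluorescence ratio to pre-addition baseline per second over 15 to 24 s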). The following applies: thallium flux BTC fluorescence, at 10 µM, actives lie on both sides.
A short description of assay [8]: inhibitors of larval lipid processing in zebrafish, primary screen, whole organism, PED6 fluorescence, gall bladder and intestine (AID 686;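 active = a full or partial loss of lipid-probe fluorescence in the fish gall bladder, intestine or both, judged by eye; inactive = no fluorescence loss, or compound toxic to the fish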;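 also: larvae 5 to 7 days old with five fish per well; signal comes from phospholipase A2 cleavage of quenched PED6 carried via bile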). The following applies: Zebrafish larvae PED6 lipid processing, fluorescence scoring; screened at 20 µM (by protocol). A digest of the protocol:
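Incubation: overnight exposure of larvae to compound plus PED6 / Test system: live zebrafish larvae aged 5-7 days, whole organism / Amount: 5 larvae per well / Read-out basis: visual per-well fluorescence inhibition score / Signal: visual fluorescence microscopy scoring of gall bladder, gut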

Assay [9] can be described thus: loss of swimming-algae plug formation – whole organism, Chlamydomonas reinhardtii, WT vs cilia-less mutant, absorbance, 96-well, primary screen (AID 463189;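 active = inhibition at or above 50% relative to wild type and mutant plate controls; inactive = inhibition below 50%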;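 also: 0% = wild type cc124 cells in DMSO and 100% = ciliumless bld1 mutant cells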). The following applies: Chlamydomonas reinhardtii gravitaxis, OD600 absorbance, 2 days; at 10 µM; stronger effect = higher value.
Where [10] appears, read: measured here: cell density z-score.
Where [11] appears, read: measured here: nuclear c-Myc green intensity z-score.
The mark [12] stands for this setting: measured here: nuclear pErk red intensity z-score, stronger effect = higher value.

Chain of Dual specificity protein phosphatase 6 (Homo sapiens) (Q16828 whole entry, looked up): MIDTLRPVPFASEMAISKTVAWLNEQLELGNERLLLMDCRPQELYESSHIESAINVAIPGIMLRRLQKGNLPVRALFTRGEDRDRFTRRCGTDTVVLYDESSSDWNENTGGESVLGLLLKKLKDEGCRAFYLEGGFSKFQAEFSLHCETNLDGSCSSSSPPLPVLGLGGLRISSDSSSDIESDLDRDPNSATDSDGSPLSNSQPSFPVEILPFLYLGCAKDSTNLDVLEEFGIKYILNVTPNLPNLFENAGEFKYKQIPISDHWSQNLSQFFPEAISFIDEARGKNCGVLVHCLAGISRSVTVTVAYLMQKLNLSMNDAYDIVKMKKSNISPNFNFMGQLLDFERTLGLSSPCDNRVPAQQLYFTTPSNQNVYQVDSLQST
Chain of Alpha-2C adrenergic receptor (Homo sapiens) (P18825 whole entry, looked up): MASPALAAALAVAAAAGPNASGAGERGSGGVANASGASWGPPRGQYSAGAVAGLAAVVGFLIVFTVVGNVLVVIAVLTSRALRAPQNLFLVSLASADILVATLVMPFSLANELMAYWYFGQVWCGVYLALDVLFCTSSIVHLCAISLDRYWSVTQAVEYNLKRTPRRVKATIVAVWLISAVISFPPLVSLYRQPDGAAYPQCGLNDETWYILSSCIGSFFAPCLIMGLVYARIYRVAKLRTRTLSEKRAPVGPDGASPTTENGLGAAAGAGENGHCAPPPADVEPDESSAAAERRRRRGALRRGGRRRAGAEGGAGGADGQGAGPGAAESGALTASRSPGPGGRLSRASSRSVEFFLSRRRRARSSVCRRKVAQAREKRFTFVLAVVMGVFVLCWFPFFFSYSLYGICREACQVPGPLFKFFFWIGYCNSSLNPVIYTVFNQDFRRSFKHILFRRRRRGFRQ
Chain of Voltage-gated potassium channel subunit beta-2 (Rattus norvegicus) (P62483 whole entry, looked up): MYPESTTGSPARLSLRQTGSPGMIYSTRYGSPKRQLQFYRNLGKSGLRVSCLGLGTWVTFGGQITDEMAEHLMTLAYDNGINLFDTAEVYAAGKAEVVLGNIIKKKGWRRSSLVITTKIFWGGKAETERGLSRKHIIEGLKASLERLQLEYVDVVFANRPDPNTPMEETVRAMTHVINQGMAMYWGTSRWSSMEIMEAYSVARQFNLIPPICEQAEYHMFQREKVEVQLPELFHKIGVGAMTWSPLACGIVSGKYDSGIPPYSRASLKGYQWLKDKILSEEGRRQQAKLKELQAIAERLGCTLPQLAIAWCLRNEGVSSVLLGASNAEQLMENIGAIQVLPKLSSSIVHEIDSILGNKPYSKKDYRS

`CCOC(=O)CSc1nnc2n(C3CCCCC3)c(=O)c3c4c(sc3n12)CCCC4`: the cell count in [1] is 650. The inhibition in [1] is -11.4% (inactive); in [2], -104% (inactive); in assay [4], 1.75% (inactive); in [9] it was -1.33% (inactive). Further, the nuclei count in [2] was 146%. The z-score was -1.05 in [3] (setting [10]), -0.745 in assay [3] (setting [11]) and -0.835 in assay [3] (setting [12]). The fluorescence slope in assay [5] is -0.533 (inactive). Moreover, the NADPH fluorescence slope in assay [6] was -0.0001 (inactive). Moreover, the slope in [7] was 0.00612 (inactive). Also, the molecule was called inactive in [8].

As for `CC(C)(C)c1ccc(C(=O)C=[N+]=[N-])cc1`, in assay [1], the cell count stood at 519. Moreover, the inhibition in [1] was -4.7% (inactive); in assay [2], -112% (inactive); in assay [4], 3.97% (inactive); in assay [9], 2.22% (inactive). In assay [2], this molecule registered a nuclei count of 60.8%. The figures for the z-score in assay [3] (setting [10]), in assay [3] (setting [11]) and in [3] (setting [12]) were -1.12, -0.668 and -0.2, respectively. Further, the fluorescence slope in assay [5] was -0.524 (inactive). Besides, the NADPH fluorescence slope in assay [6] is -6.4e-05 (inactive). The slope in [7] was 0.00701 (inactive). The outcome in [8] was inactive.

Consider `O=C1c2ccccc2C(=O)N1CCN1CCc2ccccc21`, for which, in assay [1], the cell count was 404. The inhibition in assay [1] is -3.1% (inactive); in assay [2], -131% (inactive); in assay [4], 13.2% (inactive); in assay [9] it was -3.59% (inactive). Moreover, the nuclei count in [2] amounted to 166%. Besides, the z-score in assay [3] (setting [10]) was 0.756; in assay [3] (setting [11]), -0.637; in assay [3] (setting [12]), -0.565. Also, the fluorescence slope in assay [5] is -0.394 (inactive). In addition, the NADPH fluorescence slope in [6] is -5.6e-05 (inactive). Besides, in [7], the slope was 0.00539 (inactive). Moreover, the molecule was called inactive in assay [8].

As to `O=C(c1nsnc1-c1ccccc1O)N1CCCCC1`, the cell count in assay [1] came out at 500. The inhibition was -8% (inactive) in assay [1], -58.8% (inactive) in assay [2], 17.8% (inactive) in assay [4] and 24.8% (inactive) in assay [9]. The molecule also displayed a nuclei count in assay [2] of 86.9%. Also, the results for the z-score in assay [3] (setting [10]), in assay [3] (setting [11]) and in assay [3] (setting [12]) were 0.333, 0.0172 and 0.334, respectively. The fluorescence slope in assay [5] was -0.563 (inactive). Besides, in assay [6], the NADPH fluorescence slope is -9.1e-06 (inactive). The slope in [7] is 0.007 (inactive). For the same molecule, in assay [8], the outcome was inactive.

Consider `Cc1c(/C(O)=C2\C(=O)C(=O)N(CCN(C)C)C2c2cccs2)cnn1-c1ccccc1` (configuration not stated), for which the cell count in assay [1] came out at 544. Moreover, the inhibition is 1.9% (inactive) in assay [1], -68.6% (inactive) in assay [2], -5.26% (inactive) in assay [4] and -16.4% (inactive) in assay [9]. In assay [2], this molecule had a nuclei count of 127%. Also, the z-score is 1.03 in assay [3] (setting [10]), -0.0076 in [3] (setting [11]) and 0.683 in [3] (setting [12]). For the same molecule, the fluorescence slope in [5] was -0.578 (inactive). For the same molecule, the NADPH fluorescence slope in assay [6] is -3.3e-05 (inactive). Moreover, in [7], the slope was 0.00515 (inactive). Also, in [8], the molecule was called inactive.

Consider `CCNc1nc(Oc2ccccc2)nc(OC(C)C(=O)OCC)n1` (configuration not stated), for which the cell count in assay [1] was found to be 674. Also, the inhibition in assay [1] was 1.4% (inactive); in [2], -19.3% (inactive); in assay [4] it was -2.07% (inactive); in assay [9], -3.35% (inactive). This molecule also showed a nuclei count in assay [2] of 172%. Moreover, the z-score in assay [3] (setting [10]) is -0.682; in [3] (setting [11]) it was -0.0206; in assay [3] (setting [12]), 2.56. Further, the fluorescence slope in [5] is -0.532 (inactive). For the same molecule, the NADPH fluorescence slope in [6] was -6.7e-05 (inactive). For the same molecule, in [7], the slope is 0.00506 (inactive). For the same molecule, the molecule was classed as inactive in assay [8].

For the molecule `CC1(C)Cc2c(sc3c2C(=O)N(c2ccccc2)C2=NCCCN23)CO1`, the cell count in [1] is 624. For the same molecule, the inhibition in assay [1] was -12.4% (inactive); in [2], -154% (inactive); in assay [4], 18.9% (inactive); in assay [9], 41.4% (inactive). The nuclei count in assay [2] came out at 120%. The z-score in assay [3] (setting [10]) was 1.04; in assay [3] (setting [11]) it was -0.486; in [3] (setting [12]) it was -1.32. For the same molecule, the fluorescence slope in assay [5] is -0.593 (inactive). Moreover, in assay [6], the NADPH fluorescence slope was -2e-05 (inactive). Further, in assay [7], the slope was 0.00454 (inactive). Further, the molecule was classed as inactive in assay [8].

For `Nc1ccc2oc3ncccc3c(=O)c2c1`, the cell count in assay [1] is 518. Also, the inhibition in assay [1] was -0.6% (inactive); in [2], -52.6% (inactive); in assay [4] it was 22.3% (inactive); in assay [9], -10.9% (inactive). Further, the nuclei count in assay [2] came to 172%. For the same molecule, the z-score is 1.1 in assay [3] (setting [10]), -0.546 in assay [3] (setting [11]) and -0.617 in assay [3] (setting [12]). Moreover, the fluorescence slope in [5] was -0.511 (inactive). Besides, the NADPH fluorescence slope in assay [6] is -2.4e-05 (inactive). For the same molecule, the slope in [7] was 0.00436 (inactive). Besides, the molecule was called inactive in [8].

`COC(=O)CC1=NC(=O)CS1`: the cell count in assay [1] was 690. Moreover, the inhibition in [1] was -4.3% (inactive); in assay [2], -84.4% (inactive); in [4] it was -7.28% (inactive); in [9], -1.11% (inactive). In [2], the nuclei count came out at 164%. In addition, the values for the z-score in assay [3] (setting [10]), in [3] (setting [11]) and in [3] (setting [12]) were -1.27, 0.428 and 1.11, respectively. Besides, the fluorescence slope in assay [5] was -0.41 (inactive). In assay [6], the NADPH fluorescence slope is -8.9e-06 (inactive). Further, the slope in assay [7] was 0.00544 (inactive). The call in assay [8] was inactive.

For the molecule `CCOc1ccc(-c2nnc3sc(COc4ccccc4)nn23)cc1`, the cell count in [1] is 502. The inhibition in assay [1] is -11.7% (inactive); in assay [2], -288% (inactive); in [4], -15% (inactive); in [9], 53.8% (active). In assay [2], this molecule returned a nuclei count of 155%. In addition, the z-score in assay [3] (setting [10]) was -0.358; in [3] (setting [11]), -0.85; in assay [3] (setting [12]), 1.78. In assay [5], the fluorescence slope was -0.405 (inactive). Moreover, the NADPH fluorescence slope in assay [6] is -0.000151 (inactive). Besides, the slope in assay [7] was 0.00528 (inactive). Besides, the molecule was called inactive in assay [8].

As for `CSc1sc(C(=O)O)c2c1C(=O)CCC2`, the cell count in assay [1] worked out at 562. Moreover, the inhibition is -4.6% (inactive) in assay [1], -163% (inactive) in [2], 5.65% (inactive) in assay [4] and -9.07% (inactive) in assay [9]. In addition, the nuclei count in [2] was found to be 186%. Moreover, the z-score is -0.487 in [3] (setting [10]), 1.05 in assay [3] (setting [11]) and 0.511 in assay [3] (setting [12]). Besides, in assay [5], the fluorescence slope is -0.486 (inactive). Besides, the NADPH fluorescence slope in [6] is -0.000199 (inactive). Besides, the slope in assay [7] is 0.00495 (inactive). The outcome in [8] was inactive.

Regarding `O=c1c(C=NCCCn2ccnc2)c(-c2ccccc2)[nH]n1-c1nc2ccccc2s1`, the cell count in assay [1] came to 579. In addition, the inhibition was -6.5% (inactive) in [1], -108% (inactive) in assay [2], 25.8% (inactive) in [4] and 1.09% (inactive) in [9]. This molecule also returned a nuclei count in [2] of 132%. Besides, the z-score is 1.34 in assay [3] (setting [10]), -0.223 in [3] (setting [11]) and 0.991 in assay [3] (setting [12]). Further, the fluorescence slope in assay [5] is -0.47 (inactive). The NADPH fluorescence slope in assay [6] is -1.6e-05 (inactive). The slope in assay [7] is 0.00444 (inactive). Moreover, the result in [8] was inactive.

On to `CCOC(=O)c1c(SC)nc(SC)c2c1CCC2`, for which the cell count in assay [1] was 648. Also, the inhibition in [1] is -8.1% (inactive); in [2], -63.6% (inactive); in [4], -5.62% (inactive); in assay [9], -10% (inactive). Moreover, the nuclei count in assay [2] was 182%. Further, the z-score in [3] (setting [10]) amounted to 0.267; in assay [3] (setting [11]) it was 0.0457; in assay [3] (setting [12]), 1.4. The fluorescence slope in [5] is -0.394 (inactive). Besides, the NADPH fluorescence slope in assay [6] was -4.6e-05 (inactive). For the same molecule, in assay [7], the slope was 0.00956 (inactive). Besides, in assay [8], the result was inactive.

For `CCn1cc(C(=O)NCC2CCCO2)c(=O)c2cc(F)c(N3CCN(C)CC3)cc21` (configuration not stated), the cell count in [1] stood at 570. For the same molecule, the inhibition is -6.7% (inactive) in assay [1], -14.6% (inactive) in assay [2], 1.75% (inactive) in assay [4] and 4.63% (inactive) in assay [9]. The molecule further showed a nuclei count in assay [2] of 188%. Moreover, the z-score in assay [3] (setting [10]) is -0.305; in [3] (setting [11]) it was -1.21; in assay [3] (setting [12]), 2. Further, the fluorescence slope in [5] is -0.388 (inactive). Moreover, in [6], the NADPH fluorescence slope was -2.9e-05 (inactive). In addition, the slope in assay [7] is 0.00486 (inactive). Further, the molecule was called inactive in assay [8].
